Bioassay records deposited in PubChem by several laboratories.
SMARCA2 activ – SMARCA2 (BRM) function activators, primary screen, cell-based, luminescence, high throughput; actives 1% (n = 370,000); MG213 cells, MMTV-luciferase reporter, dexamethasone, overnight; AID 652017, 2013; activation, % at 9.1 µM; in the data active means activation above about 7.8%;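 further: 0% = vehicle wells and 100% = reference activator wells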
MC4R barr agon – MC4R agonists recruiting beta-arrestin, primary screen, cell-based, luminescence, agonist arm of biased-ligand search; Melanocortin receptor 4 (Homo sapiens), P32245; activation, % at 8.9 µM; U2OS MC4R beta-arrestin complementation; percent of melanotan II response, DMSO zero; actives 0.98% (n = 360,000);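 active means activation above a per-plate cutoff, the mean activation of sample wells on that plate plus 3 SD, cut at about 8% in these data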
Target sequence (P32245 whole entry, looked up): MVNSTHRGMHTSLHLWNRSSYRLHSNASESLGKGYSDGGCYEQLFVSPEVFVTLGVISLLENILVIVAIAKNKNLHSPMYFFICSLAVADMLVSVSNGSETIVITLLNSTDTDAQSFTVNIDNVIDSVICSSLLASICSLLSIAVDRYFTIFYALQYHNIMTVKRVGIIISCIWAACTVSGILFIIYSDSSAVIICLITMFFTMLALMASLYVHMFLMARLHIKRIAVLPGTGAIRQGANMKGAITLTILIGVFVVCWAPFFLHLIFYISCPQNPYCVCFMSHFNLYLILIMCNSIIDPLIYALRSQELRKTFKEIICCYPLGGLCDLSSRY
F508del corr – F508del CFTR correction, initial screen, CFBE line, single point. CFBE cells, YFP halide quenching; stimulated with forskolin plus potentiator P3; % fluorescence drop versus neutral controls. activity (quench increase), % at 7.58 µM. actives 0.36% (n = 350,000). AID 720511, 2013;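 active means mean added fluorescence quench of at least 8% versus neutral control, with both replicates also reaching 8%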;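 further: cells transiently co-express mutant CFTR-F508del with the halide-sensitive YFP; corrector assay measuring rescue of mutant channel to the surface after 24 h compound exposure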
MC4R antagonist – MC4R antagonists of cAMP signaling, primary screen, cell-based, TR-FRET, antagonist arm of biased-ligand search. actives 0.48% (n = 360,000). Melanocortin receptor 4 (Homo sapiens), P32245. inhibition, % at 6.5 µM. MC4R-expressing cells, MTII-stimulated cAMP, LANCE TR-FRET;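 active means inhibition above its plate's cutoff, the mean of tested wells on that plate plus 3 SD, cut at about 29% in these data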;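 further: 0% = Melanotan II alone and 100% = Melanotan II plus saturating MCL0020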
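material = U2OS cells stably expressing human melanocortin 4 receptor (MC4R) | also added = Melanotan II challenge | dosing = single nominal compound dose of 6.5 µM | detection = TR-FRET with Eu-cAMP and labeled anti-cAMP, 671 nm | replication = singlicate | timing = compound 30 min, challenge 1 h, detection 1 h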
U2OS cAMP counter – nonselective cAMP signaling inhibitors, parental cells, counter-screen for MC4R biased antagonist project, cell-based, TR-FRET, U2OS, forskolin, triplicate | shares compounds with MC4R antagonist | LANCE TR-FRET | inhibition, % at 6.5 µM | actives 26% (n = 1,600);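 active means mean inhibition over triplicates above the low-control well mean plus 3 SD, set per campaign, cut at about 13% in these data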;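 further: signal is single emission at 671 nm which falls as cellular cAMP rises; 0% = forskolin-stimulated wells and 100% = buffer without forskolin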
MC4R cAMP antag – MC4R cAMP antagonists, retest, confirmation, cell-based, TR-FRET; shares compounds with MC4R antagonist; MC4R-expressing cells, MTII-stimulated cAMP; inhibition, % at 6.5 µM; actives 27% (n = 1,600); AID 602195, 2012; in the data active means inhibition above about 29%;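 further: 0% = agonist stimulated wells alone and 100% = agonist stimulated wells plus saturating reference antagonist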
* hit, by the source's call; . = no result given. Hits are enriched below; roughly 2.1% of the tested compounds scored in any of these assays.

SMILES	SMARCA2 activ	MC4R barr agon	F508del corr	MC4R antagonist	U2OS cAMP counter	MC4R cAMP antag
COc1ccc(CNC(=O)c2ccc(-c3ccc(F)c(F)c3)c3ccoc23)cc1OC	-2.0	1.2	-0.3	39.6*	-4.9	3.5
Cc1cc(C(=O)NCc2cccnc2)cs1	.	-0.4	-0.3	3.3	.	.
C[C@H](CO)N1C[C@H](C)[C@@H](CN(C)Cc2ccccn2)Oc2ncc(C#Cc3cccc(F)c3)cc2C1=O	.	.	-0.9	.	.	.
O=C(O)c1cnn(-c2nc(-c3ccc(Cl)c(Cl)c3)cs2)c1C(F)(F)F	-2.9	2.2	2.6	52.0*	5.1	21.5
CC(C)CNC(=O)[C@@]1(C)c2ccccc2C(=O)N(Cc2ccccc2)[C@H]1c1ccc(CO)cc1	.	.	-1.3	.	.	.
Cc1noc(C)c1S(=O)(=O)Nc1ccc2c(c1)C(=O)N([C@H](C)CO)C[C@@H](C)[C@@H](CN(C)S(C)(=O)=O)OCCCC[C@H](C)O2	.	.	-2.4	.	.	.
C[C@@H]1CN([C@H](C)CO)C(=O)Cc2cc(NS(=O)(=O)c3ccc(F)cc3)ccc2O[C@@H]1CN(C)C(=O)Nc1ccc(F)cc1	.	.	1.1	.	.	.
CC1CCC(C(C)C)C(OC(=O)COC(=O)c2cccn2C)C1 (configuration not stated)	-3.9	-1.3	.	10.3	.	.
Cc1onc(-c2c(F)cccc2Cl)c1C(=O)NC1CCCCCC1	2.0	-2.1	-4.9	6.9	.	.
CC(C)Cc1ccc(C(C)CC2=CCC(CN(C)C)C2=O)cc1 (configuration not stated)	-2.6	6.6	.	39.0*	1.7	45.9*
O=C(CC1C(=O)NCCN1Cc1ccc(-c2ccccc2)cc1)NCCCn1ccnc1 (configuration not stated)	-1.2	1.4	-1.6	30.7*	-14.3	-24.5
Cn1cnc(S(=O)(=O)N[C@@H]2C=C[C@@H](CC(=O)N3CCN(c4ccccc4)CC3)O[C@@H]2CO)c1	.	.	-2.8	.	.	.
C=CC[C@@H](CC(=O)N(CCO)Cc1ccccc1)C(=O)N[C@H](COC(=O)[C@@H](CC=C)Cc1ccc(F)cc1)Cc1c[nH]c2ccccc12	-2.0	-0.1	-3.3	29.1*	2.0	5.2
COc1cccc(-n2c(C)cc(/C=C3/C(=N)N4C(=NC3=O)SN=C4S(C)(=O)=O)c2C)c1	-3.4	0.0	2.7	29.0*	-7.4	-25.7
COc1cccc(C(=O)Nc2cccc(C(=O)NCC(C)C)c2)c1	0.4	0.0	.	9.3	.	.
CC(=O)Oc1ccc(CN2C(=O)C(CCc3ccccc3)ON=C2c2cnccn2)cc1 (configuration not stated)	0.0	-0.3	-1.1	28.8*	5.9	12.9
Cc1nc(NC(=O)CN2CCOCC2)sc1-c1ccccc1	3.4	0.0	.	9.3	.	.
CCS(=O)(=O)c1ncc(Cl)c(C(=O)Nc2ccc(S(=O)(=O)N3CCCC(C)C3)cc2)n1 (configuration not stated)	-0.1	-4.2	-3.8	41.1*	-40.9	19.6
Cc1cc2c(cc(C(=O)OCC(=O)NCc3ccco3)n2C)s1	-2.0	-0.4	.	-7.1	.	.
C[C@@H]1CN([C@H](C)CO)C(=O)c2cc(NS(=O)(=O)c3ccc(F)cc3)ccc2O[C@H]1CN(C)S(=O)(=O)c1cn(C)cn1	.	.	-1.9	.	.	.
O=C(CC1C(=O)NCCN1CC1CCCCC1)NCc1cccc(F)c1F (configuration not stated)	-0.7	2.6	.	29.5*	0.5	-1.4
C[C@@H]1CCCCO[C@H](CN(C)Cc2ccncc2)[C@@H](C)CN([C@@H](C)CO)C(=O)c2cc(NC(=O)c3ccccc3)ccc2O1	.	.	0.9	.	.	.
Cc1ccc(S(=O)(=O)N(C)C[C@H]2Oc3ccc(NS(=O)(=O)c4cn(C)cn4)cc3CC(=O)N([C@@H](C)CO)C[C@@H]2C)cc1	.	.	-2.9	.	.	.
O=c1c(Cc2c(F)cccc2Cl)c(O)ccn1CCCN1CCOCC1	0.8	0.9	2.8	30.5*	-7.1	-20.0
O=C(/C=C/c1ccc(-c2ccccc2[N+](=O)[O-])o1)c1ccccc1	-2.5	-0.1	.	29.5*	1.4	4.0
SMILES	SMARCA2 activ	MC4R barr agon	F508del corr	MC4R antagonist	U2OS cAMP counter	MC4R cAMP antag
Cn1c(SCC(=O)Nc2cccc(F)c2)nnc1-c1cc2ccccc2o1	-0.1	7.7	.	31.3*	4.4	3.4
O=C1c2ccc([N+](=O)[O-])cc2S(=O)(=O)N1Cc1ccccc1	-0.8	-2.8	-1.7	32.7*	28.3*	50.3*
O=C(/C=C/c1ccc(Cl)c([N+](=O)[O-])c1)Nc1cccc(NC(=O)c2ccco2)c1	0.8	-0.6	-1.1	45.0*	52.7*	57.4*
C[C@H](CO)N1C[C@H](C)[C@@H](CN(C)Cc2ccncc2)Oc2ccc(NC(=O)Cn3cnnn3)cc2CC1=O	.	.	-1.0	.	.	.
CSc1nnc(NC(=O)c2nc(S(=O)(=O)Cc3cccc(C)c3)ncc2Cl)s1	-12.5	-2.6	3.8	59.1*	28.6*	48.0*
O=C(C[C@@H]1C[C@H]2c3cc(NC(=O)Nc4ccc(C(F)(F)F)cc4)ccc3O[C@H]2[C@H](CO)O1)NCc1cc(F)ccc1F	.	.	-2.3	.	.	.
CCOc1ccc2nc(NC(=O)C3CCCN(S(=O)(=O)c4cccc5nonc45)C3)sc2c1 (configuration not stated)	-3.2	1.3	.	33.1*	4.1	22.2
O=C(c1cccs1)N(Cc1nc2sc3c(c2c(=O)[nH]1)CCCC3)C1CCCC1	-4.2	4.5	.	30.1*	-14.5	-28.3
CCn1cc(C(=O)O)c(=O)c2cnc(N3CCN(C(=S)Nc4ccccc4)CC3)nc21	0.3	4.9	-4.3	31.2*	-0.6	-9.9
Cc1noc(C)c1S(=O)(=O)Nc1ccc2c(c1)CC(=O)N([C@@H](C)CO)C[C@H](C)[C@H](CN(C)C(=O)Nc1ccc(F)cc1)O2	.	.	-0.3	.	.	.
O=C(CCC1CCCN(Cc2ccc3c(c2)OCCO3)C1)NCc1ccccc1F (configuration not stated)	0.0	-2.8	0.2	28.7*	-2.1	1.6
Cc1noc(C)c1NC(=O)Nc1ccc2c(c1)C(=O)N([C@@H](C)CO)C[C@H](C)[C@@H](CN(C)C)OCCCC[C@H](C)O2	.	.	-0.6	.	.	.
NC(=O)Nc1cc(Cl)ccc1Cl	-0.6	-1.6	-0.1	-0.7	.	.
COc1cccc(C(=O)Nc2sc(C(C)C)cc2C(N)=O)c1OC	-1.2	0.2	-1.7	29.9*	2.0	20.1
C[C@@H]1CN([C@H](C)CO)S(=O)(=O)c2ccc(-c3cncnc3)cc2O[C@@H]1CN(C)C(=O)Cc1cccnc1	.	.	-2.6	.	.	.
O=C(Nc1ccc2c(c1)OCO2)c1ccc2c(c1)OCO2	5.2	1.2	.	14.8	.	.
